Apaf-1 inh – inhibitors of human Apaf-1 apoptosome, primary screen, biochemical, DEVD-Rh110 fluorescence, uHTS | Apoptotic protease-activating factor 1 (Homo sapiens), O14727 | reconstituted apoptosome caspase-3 activity | inhibition, % at 20 µM | 330,000 tested, 0.71% active | AID 489030, 2010; active = inhibition of at least 40% at 20 µM;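 also: plate controls were DMSO wells for no effect and DEVD-CHO caspase inhibitor wells for full effect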
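detection = Rh110 fluorescence intensity | test system = biochemical Apaf-1 apoptosome reconstitution | also added = cytochrome c and DEVD-Rh110 substrate | schedule = 30 min plus 50 min, RT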
PAFAH2 FP inh – PAFAH2 enzyme inhibitors, primary screen, biochemical, fluorescence polarization, human | Platelet-activating factor acetylhydrolase 2, cytoplasmic (Homo sapiens), Q99487 | recombinant PAFAH2, FP-rhodamine activity probe | inhibition, % at 3.39 µM | 340,000 tested, 0.99% active | AID 492956, 2010;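 active = inhibition above the mean over all tested compounds plus 3 SD, cut at about 30% in these data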;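 also: inhibitors block probe labeling of enzyme so polarization drops; 0% = enzyme with DMSO and 100% = wells lacking PAFAH2 protein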
TDP2 absorb – human TDP2 enzyme inhibitors, primary screen, biochemical, epi absorbance, recombinant enzyme | Tyrosyl-DNA phosphodiesterase 2 (Homo sapiens), O95551 | T5PNP hydrolysis, p-nitrophenol absorbance 415 nm | inhibition, % at 12.8 µM | 370,000 tested, 0.34% active;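 active = inhibition above the mean of all tested compounds plus 3 SD, set per campaign, cut at about 25% in these data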;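 also: 0% = DMSO with enzyme and 100% = buffer with substrate but no TDP2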
Target sequence (O95551 whole entry, looked up): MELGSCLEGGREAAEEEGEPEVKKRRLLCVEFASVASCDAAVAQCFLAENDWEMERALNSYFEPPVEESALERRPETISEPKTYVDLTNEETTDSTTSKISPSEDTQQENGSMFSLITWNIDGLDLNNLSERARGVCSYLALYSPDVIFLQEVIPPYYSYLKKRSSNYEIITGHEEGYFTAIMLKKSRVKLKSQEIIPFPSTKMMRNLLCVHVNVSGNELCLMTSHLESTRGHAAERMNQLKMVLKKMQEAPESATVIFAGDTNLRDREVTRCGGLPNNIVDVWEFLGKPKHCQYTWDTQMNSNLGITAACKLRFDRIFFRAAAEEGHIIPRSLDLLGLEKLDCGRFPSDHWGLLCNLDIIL
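Assay system: recombinant human TDP2 / Reagent: T5PNP substrate at 5 mM, a TopII-DNA adduct mimic / Measured by: epi absorbance from released p-nitrophenol / Evaluation: % inhibition relative to enzyme-containing and enzyme-free wells / Control set: enzyme-free and DMSO wells / Replicates: each compound tested once, singlicate / Schedule: enzyme reaction with compound for 2 h at 37 °C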
PAFAH1B3 inh – PAFAH1B3 enzyme inhibitors, primary screen, biochemical, fluorescence polarization, human | 340,000 tested, 0.28% active | Platelet-activating factor acetylhydrolase IB subunit alpha1 (Homo sapiens), Q15102 | recombinant PAFAH1B3, FP-rhodamine probe | inhibition, % at 3.39 µM;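 active = inhibition above the screen-wide average of all tested compounds plus 3 SD, cut at about 25% in these data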;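 also: 0% = enzyme with DMSO only and 100% = wells lacking PAFAH1B3 protein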
PAFAH1B2 FP inh – PAFAH1B2 enzyme inhibitors, primary screen, biochemical, fluorescence polarization, human; Platelet-activating factor acetylhydrolase IB subunit alpha2 (Homo sapiens), P68402; recombinant PAFAH1B2, FP-rhodamine activity probe; inhibition, % at 3.39 µM; 340,000 tested, 1.2% active; AID 492953, 2010;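 active = inhibition above the mean of all tested compounds plus 3 SD, cut at about 24% in these data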;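 also: 0% = enzyme with DMSO and 100% = wells lacking PAFAH1B2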
Target sequence (P68402 whole entry, looked up): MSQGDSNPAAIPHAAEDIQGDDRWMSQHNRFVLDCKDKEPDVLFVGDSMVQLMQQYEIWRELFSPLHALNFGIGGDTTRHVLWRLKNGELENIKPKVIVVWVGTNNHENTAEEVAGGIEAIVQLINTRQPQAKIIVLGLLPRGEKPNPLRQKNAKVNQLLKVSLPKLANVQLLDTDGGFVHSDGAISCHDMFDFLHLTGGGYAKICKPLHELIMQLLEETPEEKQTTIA
Apaf-1 inh conf – Apaf-1 inhibitors, single-dose retest, confirmation, biochemical, fluorescence, DEVD-Rh110, 20 µM | shares compounds with Apaf-1 inh | inhibition, % at 20 µM | AID 504614, 2011 | reconstituted apoptosome, caspase-3 DEVD-Rh110 fluorescence | 1,800 tested, 25% active;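 active = mean inhibition of at least 40% at 20 µM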;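 also: plate controls were DMSO wells for no effect and DEVD-CHO caspase inhibitor control wells for full effect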
Rh110 quench – Rh110 fluorescence interference by putative Apaf-1 inhibitors, confirmation, artefact control for Apaf-1 inhibitor project, biochemical, 20 µM | activation (fluorescence interference), % at 20 µM | shares compounds with Apaf-1 inh | quenched caspase reaction | 1,800 tested, under 10 active;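 active = signal rise of 40% or more at 20 µM, treated as a fluorescence artifact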
Apaf1 inh interf – fluorescence interference of Apaf-1 inhibitor hits, dose response, artefact control for Apaf-1 inhibitor project; shares compounds with Apaf-1 inh; fluorescence interference counterscreen, Apaf-1 assay format; IC50, µM; 460 tested, under 10 active; call rule not given here
* = called active by the depositor. Compounds with a hit are over-represented: about 2.3% of the library has one in this group of screens.

Results for O=C(Nc1ccccc1)Nc1ccc(O)c2ccccc12 ?
Apaf-1 inh: 44.0*; Apaf-1 inh conf: 28.3; Rh110 quench: 1.8

How did c1ccc2c(C[C@@H]3CNCCN3CC3CCCCC3)cccc2c1 do in these assays?
Apaf-1 inh: 43.7*; PAFAH2 FP inh: 4.2; TDP2 absorb: -17.6; PAFAH1B3 inh: 10.8; PAFAH1B2 FP inh: 1.9; Apaf-1 inh conf: 7.5; Rh110 quench: 9.4

Results for CCCc1[nH]nc2c1C(c1ccc(OC)c(CSC3=NCCS3)c1)C(C#N)=C(N)O2 (stereo not drawn) ?
Apaf-1 inh: 41.0*; PAFAH2 FP inh: 3.2; TDP2 absorb: -4.3; PAFAH1B3 inh: -0.3; PAFAH1B2 FP inh: 7.6; Apaf-1 inh conf: 42.9*; Rh110 quench: 11.2; Apaf1 inh interf: >100

Results for N/C(=N\OC(=O)CC1CCCCC1)c1cccc(Br)c1 ?
Apaf-1 inh: 5.5; PAFAH2 FP inh: 20.5; TDP2 absorb: 0.0; PAFAH1B3 inh: 5.3; PAFAH1B2 FP inh: 15.6

Results for O=S1(=O)c2ccc(Br)cc2OC[C@@H](c2ccccc2)N1Cc1cn(CCC2OCCCO2)nn1 ?
TDP2 absorb: 12.5

What do the screens show for `Cn1ccc2cc3c(cc21)CCN3C(=O)Nc1cccnc1`?
Apaf-1 inh: 66.0*; PAFAH2 FP inh: -11.2; TDP2 absorb: 5.7; PAFAH1B3 inh: 16.7; PAFAH1B2 FP inh: -0.4; Apaf-1 inh conf: 15.3; Rh110 quench: 4.6

How did Cc1ccc(-c2c(C(=O)NC3CCCC3)oc(=O)c3ccccc23)cc1 do in these assays?
TDP2 absorb: -11.9

How did O=C(NCCc1c[nH]c2ccccc12)OCc1cn(-c2ccc(F)cc2F)nn1 do in these assays?
TDP2 absorb: -4.2

How did O=C(/C=C/c1ccccc1Cl)NC1CCCCC1 do in these assays?
Apaf-1 inh: 10.5; PAFAH2 FP inh: -4.9; TDP2 absorb: 10.7; PAFAH1B3 inh: 1.6; PAFAH1B2 FP inh: -1.7

Results for CC(=O)NC1=C(N(C)C2CCS(=O)(=O)C2)C(=O)c2ccccc2C1=O (stereo not drawn) ?
Apaf-1 inh: 54.1*; PAFAH2 FP inh: 8.4; TDP2 absorb: 11.5; PAFAH1B3 inh: 25.2; PAFAH1B2 FP inh: 8.5; Apaf-1 inh conf: 67.4*; Rh110 quench: 9.2; Apaf1 inh interf: >100

How did O=C1CCNc2ccc(-c3ccccc3)cc21 do in these assays?
Apaf-1 inh: 25.9; PAFAH2 FP inh: -0.4; TDP2 absorb: 1.1; PAFAH1B3 inh: 3.5; PAFAH1B2 FP inh: 5.7

What do the screens show for `CCOC(=O)CC[C@H]1CC[C@]2(CCCN(C(=O)c3ccc4ccccc4n3)C2)O1`?
TDP2 absorb: 6.1

What do the screens show for `O=C(C1CCN(c2ncnc3c2sc2cccc(F)c23)CC1)N1CCN(Cc2ccccc2)CC1`?
TDP2 absorb: -2.9

Results for O=C(CSc1nnc(-c2cccnc2)n1-c1ccc(Cl)cc1)c1ccc(F)cc1 ?
TDP2 absorb: 2.4

What do the screens show for `CCN(CC(=O)NCc1cccs1)C(=O)CCCOc1ccc(C(C)(C)C)cc1`?
Apaf-1 inh: 42.1*; PAFAH2 FP inh: -5.1; TDP2 absorb: -6.4; PAFAH1B3 inh: 1.2; PAFAH1B2 FP inh: 25.1*; Apaf-1 inh conf: 34.2; Rh110 quench: 10.8

How did COc1ccccc1C(=O)Nc1ccc(Oc2nnc(-c3ccc(C)cc3)c3ccccc23)cc1 do in these assays?
Apaf-1 inh: 40.1*; PAFAH2 FP inh: -9.9; TDP2 absorb: 10.6; PAFAH1B3 inh: -8.8; PAFAH1B2 FP inh: -4.5; Apaf-1 inh conf: 8.1; Rh110 quench: 6.5

How did CCN(CC(=O)Nc1ccc(NC(C)=O)cc1)C(=O)c1ccccc1Sc1ccccc1C#N do in these assays?
Apaf-1 inh: 55.7*; PAFAH2 FP inh: -0.6; TDP2 absorb: -1.1; PAFAH1B3 inh: 6.1; PAFAH1B2 FP inh: -2.2; Apaf-1 inh conf: 37.3; Rh110 quench: 6.3

What do the screens show for `CCN(CC)S(=O)(=O)c1cccc(NC(=O)C2SC(=Nc3ccc(C)cc3C)C(C(=O)NCC3CCCO3)=C2N)c1` (stereo not drawn)?
Apaf-1 inh: 45.2*; PAFAH2 FP inh: -8.1; TDP2 absorb: -10.6; PAFAH1B3 inh: -6.8; PAFAH1B2 FP inh: 0.9; Apaf-1 inh conf: 15.3; Rh110 quench: -0.9

How did CCOC(=O)c1cccc(NC(=O)CN(C)S(=O)(=O)c2cc(OC)ccc2OC)c1 do in these assays?
TDP2 absorb: -2.1

Results for O=C(COC(=O)CN1C(=O)c2ccccc2C1=O)Nc1ccccc1[N+](=O)[O-] ?
Apaf-1 inh: -1.4; PAFAH2 FP inh: 9.4; TDP2 absorb: 5.7; PAFAH1B3 inh: 5.6; PAFAH1B2 FP inh: 6.3

Results for COCC(=O)N1CCC(C(=O)NCC2COc3ccccc3O2)CC1 (stereo not drawn) ?
TDP2 absorb: -4.5

Results for FC(F)(F)c1cccc(N2CCN(C(=S)Nc3nccc4ccccc34)CC2)c1 ?
TDP2 absorb: -3.2

What do the screens show for `CCN1CCN(S(=O)(=O)c2ccc(Cl)c(C(=O)N(C)Cc3cccs3)c2)CC1`?
Apaf-1 inh: 57.8*; PAFAH2 FP inh: 0.8; TDP2 absorb: -7.9; PAFAH1B3 inh: 0.0; PAFAH1B2 FP inh: 4.8; Apaf-1 inh conf: 31.2; Rh110 quench: 1.1

What do the screens show for `Cn1c(SCC(=O)Nc2ccc3nc(SCC(=O)N4CCCC4)sc3c2)nnc1-c1ccccc1`?
Apaf-1 inh: 65.8*; TDP2 absorb: 4.6; Apaf-1 inh conf: 11.7; Rh110 quench: -2.4

Results for CCN(CC)CCN(C(=O)CCS(=O)(=O)c1ccccc1)c1nc2cc(C)cc(C)c2s1 ?
Apaf-1 inh: 35.0; PAFAH2 FP inh: -9.6; TDP2 absorb: 1.6; PAFAH1B3 inh: 0.9; PAFAH1B2 FP inh: 3.4

Results for O=C(N=C1N(Cc2ccccc2)C[C@]2(C=C3CCCCC3n3c(=O)n(-c4ccccc4)c(=O)n32)N1C(=O)OCc1ccccc1)c1ccccc1 (stereo partly drawn) ?
TDP2 absorb: 7.5

Results for CCCC[C@H](CCCc1ccc(F)cc1)CCC(=O)N(c1ccccc1)c1ccccc1 ?
TDP2 absorb: -6.7
